# Rpn11 inh = Rpn11 (human) deubiquitinase inhibition. O00487. human 26S proteasome, Ub4-pepOG fluorescence polarization; 20S core pre-blocked with epoxomicin. inhibition, % at 20 µM. hit rate 0.59% among 360,000;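 active means inhibition at 20 µM, scaled to each plate's controls, above about 33%, limit read from the data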
# STEP block = inhibitors of human striatal-enriched phosphatase STEP. AID 588621. hit rate 0.25% among 360,000. P54829. inhibition, % at 20 µM. recombinant STEP, OMFP fluorogenic substrate, fluorescence;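 active means inhibition at 20 µM, scaled per plate between control wells, above about 37%, limit read from the data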
#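 Material: STEP (striatal-enriched tyrosine phosphatase) enzyme, cell-free | Medium: 50 mM Bis-Tris pH 6.0 with 2.5 mM DTT and 0.005% Tween 20 | Read-out: Percent inhibition scaled to no-enzyme and uninhibited-enzyme controls, plate-pattern corrected | Signal: Fluorescence read at 480 nm ex / 540 nm em | Times: 20 min reaction, room temperature, in the dark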
# Scp-1 inhibitor = Scp-1 (human) phosphatase inhibition; Recombinant Scp1, phosphopeptide, malachite green phosphate absorbance; inhibition, % at 20 µM; hit rate 0.88% among 340,000;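 active means inhibition above about 50% at 20 µM, limit read from the data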
#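 Assay system: SCP-1 catalytic fragment, aa 76-261 | Buffer or medium: Tris acetate buffer pH 5.5 with MgCl2 and Tween-20 | Compound: One concentration, 20 µM, with 1.0% DMSO | Also added: Phospho 17-mer peptide substrate | Signal: Absorbance at 630 nm | Incubation: 45 min enzyme reaction at room temperature | Measure: % inhibition of SCP-1 phosphate liberation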
# LMPTP block = LMPTP (human) inhibition; P24666; recombinant LMPTP-A, OMFP fluorogenic substrate, fluorescence intensity; inhibition, % at 20 µM; hit rate 0.22% among 360,000;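 active means compounds that cut the enzyme signal by at least half of the control window in the single-dose screen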
#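 Assay system: LMPTP-A, protein tyrosine phosphatase of low molecular weight / Medium: pH 6.0 Bis-Tris buffer with DTT and Triton X-100 / Schedule: 50 min enzyme reaction at room temperature, protected from light / Measured by: endpoint fluorescence intensity from OMFP dephosphorylation / Read-out basis: % inhibition relative to no-enzyme and uninhibited control wells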
# SUMO1-SIM PPI = modulators of human SUMO1-mediated protein-protein interactions; SUMO1 binding to a labelled peptide, TR-FRET, 1 h; P63165; AID 602429; inhibition, % at 20 µM; hit rate 0.33% among 360,000; in the data active means inhibition above about 37%
# Target sequence (P63165 whole entry, looked up): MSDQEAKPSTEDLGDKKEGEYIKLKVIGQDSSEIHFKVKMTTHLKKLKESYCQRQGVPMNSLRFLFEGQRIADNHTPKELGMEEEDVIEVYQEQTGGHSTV
# DNMT1 inh = DNMT1 (human) enzyme inhibition; DNMT1 molecular beacon, Hinp1I cleavage, fluorescence; inhibition (reported as % activation of signal), % at 10 µM; hit rate 0.83% among 360,000; AID 588458; in the data active means inhibition above about 50%
# Rpn11 inh conf = Rpn11 inhibition confirmation, single concentration | shares compounds with Rpn11 inh | purified human 26S proteasome, Ub4-pepOG fluorescence polarization; proteasome pretreated with epoxomicin | inhibition, % at 20 µM | hit rate 29% among 1,900
# MMP-2 counter = counter-screen for RPN11 inhibitors: inhibition of human MMP-2; shares compounds with Rpn11 inh; inhibition, % at 20 µM; hit rate 4% among 1,900; recombinant MMP-2, FRET peptide cleavage fluorescence;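 further: human MMP-2 activated beforehand with APMA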
# Thrombin FP = blocks bovine thrombin, flagging nonselective RPN11 hits | shares compounds with Rpn11 inh | bovine thrombin cleavage of Ub4-pepOG, fluorescence polarization | inhibition, % at 20 µM | hit rate 13% among 1,900 | AID 602333;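 active means mean inhibition at least 40% at 20 µM, or signal 3 deviations below plate average, so some actives read negative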
# Target sequence (P00735 whole entry, looked up): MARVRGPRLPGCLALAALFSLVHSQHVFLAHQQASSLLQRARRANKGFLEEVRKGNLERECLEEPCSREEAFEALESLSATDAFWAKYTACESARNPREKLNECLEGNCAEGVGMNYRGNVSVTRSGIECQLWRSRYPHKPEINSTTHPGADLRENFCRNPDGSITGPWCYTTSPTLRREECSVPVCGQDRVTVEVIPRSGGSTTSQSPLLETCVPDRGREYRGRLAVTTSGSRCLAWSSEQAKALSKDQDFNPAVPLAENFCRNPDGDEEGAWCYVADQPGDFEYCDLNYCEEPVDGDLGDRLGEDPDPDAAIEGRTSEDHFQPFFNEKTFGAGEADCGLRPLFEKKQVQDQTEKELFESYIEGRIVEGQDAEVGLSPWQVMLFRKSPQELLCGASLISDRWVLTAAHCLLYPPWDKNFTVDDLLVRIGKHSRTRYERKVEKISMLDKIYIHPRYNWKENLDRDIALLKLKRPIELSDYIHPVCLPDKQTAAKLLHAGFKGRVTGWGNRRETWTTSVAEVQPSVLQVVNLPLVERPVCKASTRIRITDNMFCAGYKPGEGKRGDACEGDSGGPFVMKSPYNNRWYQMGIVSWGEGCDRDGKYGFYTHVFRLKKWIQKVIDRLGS
# Hits are given with their value; – = inactive; · = no result shown. Only some compounds are listed: those with a hit (about 2.3% of all), similar ones and a draw of the others. Unless noted, no stated cut-off is given here; in the data, active means inhibition above about 40%; inactive means the rest.
SMILES,Rpn11 inh,STEP block,Scp-1 inhibitor,LMPTP block,SUMO1-SIM PPI,DNMT1 inh,Rpn11 inh conf,MMP-2 counter,Thrombin FP
CCc1ccc2c(CN(C)Cc3ccc(OC(F)F)c(OC)c3)cc(=O)oc2c1,–,–,–,–,–,–,·,·,·
CCOc1ccccc1CNC(=O)c1ccc(NC(=O)C2=CSCCO2)cc1,–,–,–,–,–,–,·,·,·
CCOc1ccccc1C(=O)OCC(=O)Nc1cccc(S(=O)(=O)NC2=NCCCCC2)c1,–,–,–,–,–,–,·,·,·
COC(=O)c1c(NC(=O)c2ccc(S(=O)(=O)N3CC(C)OC(C)C3)cc2)sc2c1CCN(C)C2 (stereo unspecified),69,–,·,–,–,–,93,–,–
COc1ccc([C@H]2N[C@]3(CCCN(Cc4ccco4)C3=O)[C@H]3C(=O)N(Cc4ccccc4)C(=O)[C@@H]23)cc1,–,–,·,–,–,–,·,·,·
Cc1ccc(S(=O)(=O)c2c(N)n(NC(=O)c3ccco3)c3nc4ccccc4nc23)cc1,39.2,–,–,–,–,–,–,–,–
O=C(O)c1cc([N+](=O)[O-])cc([N+](=O)[O-])c1N1CCN(c2cccc(C(F)(F)F)c2)CC1,–,–,–,–,–,–,·,·,·
NC(=S)Nc1cccc2cccnc12,–,–,–,–,–,–,·,·,·
O=C1NC(=Nc2ccccc2)S/C1=C\C=C\c1ccco1,58,–,–,–,–,93,–,52,–
O=C1NC(=S)S/C1=C/c1ccc(N2CCOCC2)o1,·,–,–,–,–,–,·,·,·
Cn1cnc(S(=O)(=O)NC2CCN(Cc3c(F)cccc3Cl)CC2)c1,–,–,–,–,–,–,·,·,·
CCOC(=O)c1sc2nc(CN3CCN(c4cccc(C(F)(F)F)c4)CC3)[nH]c(=O)c2c1C,49,–,–,–,–,–,–,–,–
Cc1cc(=O)oc2cc(OCC(=O)c3ccc4c(c3)NC(=O)CO4)ccc12,45.0,–,–,–,42.4,–,–,–,–
CCC1(CC)NC(=O)N(CC(=O)OCC(=O)Nc2ccccc2[N+](=O)[O-])C1=O,–,–,–,–,–,–,·,·,·
O=S1(=O)N[C@H](Cc2ccccc2)COc2cc(N3CC[C@H](O)C3)ccc21,·,·,·,–,–,·,·,·,·
O=C1N/C(=N/Nc2ccccc2)S/C1=C\c1ccccc1,65.7,–,–,–,–,–,–,–,–
CN1CCc2nc(NC(=O)c3cccc(S(=O)(=O)N4CCc5ccccc54)c3)sc2C1,75,–,–,–,–,–,–,–,–
O=[N+]([O-])c1ccc(O)c(N=Cc2sc3ccccc3c2O)c1,109,–,–,–,–,–,42,–,–
CCOC(=O)C1=C(C)N=c2s/c(=C\c3ccc(O)c([N+](=O)[O-])c3)c(=O)n2C1c1ccccc1OC (stereo unspecified),40,–,–,–,–,–,–,–,–
Cc1cc2c(=Cc3ccc(N(C)C)cc3)c3ccccc3n2[n+]1C,177,–,–,–,–,–,135,–,145
CC(=O)CSc1nsc(SCC(C)=O)c1C#N,45.9,–,–,–,–,–,–,49.8,–
CCOC(=O)C1=C(C)N=c2s/c(=C\c3ccc(OCC(=O)O)cc3)c(=O)n2C1c1ccc(Cl)cc1 (stereo unspecified),46,–,–,–,–,–,91,–,–
c1ccc2[nH]c(NCCCN3CCOCC3)nc2c1,–,–,–,–,–,–,·,·,·
CCOC(=O)c1c(NC(=O)C(C)OC(=O)c2ccc(NC(=O)CC#N)cc2)sc2c1CCCC2 (stereo unspecified),52.6,–,–,–,–,–,–,–,–
Cc1c(C(=O)O)cccc1[N+](=O)[O-],–,–,–,–,–,–,·,·,·
SMILES,Rpn11 inh,STEP block,Scp-1 inhibitor,LMPTP block,SUMO1-SIM PPI,DNMT1 inh,Rpn11 inh conf,MMP-2 counter,Thrombin FP
O=C1Nc2ccccc2OCc2c1cccc2[N+](=O)[O-],34.5,–,–,–,–,–,–,–,–
CC1=CC(=C(C#N)C#N)c2ccccc2N1C,43,–,–,–,–,–,125,–,56
CCC(=O)N1N=C(c2ccc(Cl)cc2)CC1c1ccco1 (stereo unspecified),–,–,–,–,–,–,·,·,·
O=C(C[n+]1ccc(C(=O)N/N=C/c2ccc(O)cc2)cc1)c1ccccc1,104,–,–,–,–,–,–,–,–
O=C(NCc1ccco1)c1nn2c(C(F)(F)F)cc(-c3cccs3)nc2c1Br,–,–,–,–,–,–,·,·,·
N#CCC(=O)Nc1ccc(C(=O)OCC(=O)c2ccc3c(c2)NC(=O)CO3)cc1,44.9,–,–,–,83.6,–,–,–,–
Cc1ccc(CN2CCC(CNS(=O)(=O)c3ccc(-c4ccc(=O)[nH]n4)s3)CC2)cc1,–,–,–,–,–,–,·,·,·
Cc1ccc(S(=O)(=O)N2CCCC2C(=O)Nc2nc3ccccc3s2)cc1 (stereo unspecified),30.9,–,–,–,–,–,–,–,–
Cc1ccc(S(=O)(=O)NC(C)CCc2ccccc2)cc1 (stereo unspecified),–,–,–,–,–,–,·,·,·
Cc1ccccc1-n1cc(CNC(=O)CCc2nnc(CCc3ccccc3)o2)cn1,–,–,–,–,–,–,·,·,·
C[C@@H](NC(=O)/C(C#N)=C/c1ccc(O)c(O)c1)c1ccccc1,–,–,–,–,–,–,·,·,·
CCCN1C(=O)c2cc(C(=O)O)ccc2C1O (stereo unspecified),–,–,–,–,–,–,·,·,·
CSc1ccccc1NC(=O)c1ccc(N2CC3CC(C2)c2cccc(=O)n2C3)c(NC(=O)c2cccnc2)c1 (stereo unspecified),–,–,–,–,–,–,·,·,·
COc1ccccc1-n1c(C)cc(/C=C2\C(=N)N3N=C(CC(=O)N4CCOCC4)SC3=NC2=O)c1C,–,–,–,–,–,–,·,·,·
CC(O)CNc1ccc(-c2n[nH]c(=O)c3ccccc23)cc1[N+](=O)[O-] (stereo unspecified),–,–,–,–,–,–,·,·,·
COc1ccccc1NC(=O)CSc1ccc(-c2ccc(-n3cccn3)cc2)nn1,96.7,–,–,–,–,–,117.0,–,–
CC(C(=O)Nc1ccc([N+](=O)[O-])cc1Cl)N1CCN(S(=O)(=O)c2cccs2)CC1 (stereo unspecified),–,–,–,–,–,–,·,·,·

# Compound activity deposited in PubChem by Sanford-Burnham Center for Chemical Genomics.
